Measurements taken from ChEMBL document CHEMBL4428062, “Human Toll-like Receptor (TLR) 8-Specific Agonistic Activity in Substituted Pyrimidine-2,4-diamines” (J Med Chem, 2016).
The source made the active and inactive calls. The rule behind the calls is not given here.

Tests used:
Format in all cases: cell-based
Toll-like receptor 8 = biological target: T1, Toll-like receptor 8 (Homo sapiens, UniProt Q9NR97); test: Agonist activity at human TLR8 expressed in HEK293 cells assessed as induction of NF-kappaB activity by secreted alkaline phosphatase reporter gene assay
T1 sequence (Q9NR97 whole entry): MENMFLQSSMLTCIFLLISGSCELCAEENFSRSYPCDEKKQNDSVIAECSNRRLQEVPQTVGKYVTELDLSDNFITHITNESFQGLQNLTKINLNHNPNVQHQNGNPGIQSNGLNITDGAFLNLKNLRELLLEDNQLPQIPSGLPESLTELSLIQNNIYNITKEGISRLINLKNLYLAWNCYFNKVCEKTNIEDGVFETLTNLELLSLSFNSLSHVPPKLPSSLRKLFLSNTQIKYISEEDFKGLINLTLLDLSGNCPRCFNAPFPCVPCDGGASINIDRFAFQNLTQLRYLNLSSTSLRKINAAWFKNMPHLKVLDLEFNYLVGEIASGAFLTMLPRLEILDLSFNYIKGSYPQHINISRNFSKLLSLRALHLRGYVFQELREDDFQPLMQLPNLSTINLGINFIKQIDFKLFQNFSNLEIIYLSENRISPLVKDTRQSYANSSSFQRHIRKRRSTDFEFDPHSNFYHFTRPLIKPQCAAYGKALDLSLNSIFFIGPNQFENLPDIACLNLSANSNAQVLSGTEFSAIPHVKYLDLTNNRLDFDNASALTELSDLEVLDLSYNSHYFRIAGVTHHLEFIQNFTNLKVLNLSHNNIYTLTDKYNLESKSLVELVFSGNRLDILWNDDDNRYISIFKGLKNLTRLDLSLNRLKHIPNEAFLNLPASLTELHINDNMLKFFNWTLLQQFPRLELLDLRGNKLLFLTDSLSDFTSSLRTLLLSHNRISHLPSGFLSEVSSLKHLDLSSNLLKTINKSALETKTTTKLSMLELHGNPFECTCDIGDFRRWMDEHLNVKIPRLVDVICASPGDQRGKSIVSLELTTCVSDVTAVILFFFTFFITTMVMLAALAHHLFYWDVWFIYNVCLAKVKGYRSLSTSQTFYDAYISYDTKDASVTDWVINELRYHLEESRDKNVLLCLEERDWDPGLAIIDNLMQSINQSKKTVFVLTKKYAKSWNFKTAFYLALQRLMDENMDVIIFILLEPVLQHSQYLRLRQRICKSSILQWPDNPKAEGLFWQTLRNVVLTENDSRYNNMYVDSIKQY
Summary of the method: (§1)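 HEK293 reporter lines stably co-transfected with the respective human TLR and an NF-κB/AP-1-driven secreted alkaline phosphatase gene, kept in selection medium. About 10^5 cells/ml were incubated with graded concentrations of stimuli. Supernatant sAP was read spectrophotometrically at 620 nm using a chromogenic substrate in detection medium. EC50 was taken as the arithmetic mean of quadruplicate samples.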

[1] = biological target: T2, Toll-like receptor 8 (Homo sapiens) (UniProt Q9NR97); test: Agonist activity at human TLR8 expressed in HEK293 cells assessed as induction of NF-kappaB activity at 100 uM by secreted alkaline phosphatase reporter gene assay
T2 sequence (whole entry): T1 sequence (Q9NR97 whole entry)
Summary of the method: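 TLR8 reporter HEK293 cells carrying an NF-κB/AP-1-inducible secreted alkaline phosphatase were exposed to stimuli, with 100 µM as the top concentration tested. sAP released into the supernatant was read at 620 nm with a chromogenic substrate. Samples were run in quadruplicate.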

[2] = biological target: Toll-like receptor 2 (Homo sapiens) (UniProt O60603); test: Agonist activity at human TLR2 expressed in HEK293 cells assessed as induction of NF-kappaB activity by secreted alkaline phosphatase reporter gene assay; summary of the method: as §1
Chain of Toll-like receptor 2 (Homo sapiens) (O60603 whole entry): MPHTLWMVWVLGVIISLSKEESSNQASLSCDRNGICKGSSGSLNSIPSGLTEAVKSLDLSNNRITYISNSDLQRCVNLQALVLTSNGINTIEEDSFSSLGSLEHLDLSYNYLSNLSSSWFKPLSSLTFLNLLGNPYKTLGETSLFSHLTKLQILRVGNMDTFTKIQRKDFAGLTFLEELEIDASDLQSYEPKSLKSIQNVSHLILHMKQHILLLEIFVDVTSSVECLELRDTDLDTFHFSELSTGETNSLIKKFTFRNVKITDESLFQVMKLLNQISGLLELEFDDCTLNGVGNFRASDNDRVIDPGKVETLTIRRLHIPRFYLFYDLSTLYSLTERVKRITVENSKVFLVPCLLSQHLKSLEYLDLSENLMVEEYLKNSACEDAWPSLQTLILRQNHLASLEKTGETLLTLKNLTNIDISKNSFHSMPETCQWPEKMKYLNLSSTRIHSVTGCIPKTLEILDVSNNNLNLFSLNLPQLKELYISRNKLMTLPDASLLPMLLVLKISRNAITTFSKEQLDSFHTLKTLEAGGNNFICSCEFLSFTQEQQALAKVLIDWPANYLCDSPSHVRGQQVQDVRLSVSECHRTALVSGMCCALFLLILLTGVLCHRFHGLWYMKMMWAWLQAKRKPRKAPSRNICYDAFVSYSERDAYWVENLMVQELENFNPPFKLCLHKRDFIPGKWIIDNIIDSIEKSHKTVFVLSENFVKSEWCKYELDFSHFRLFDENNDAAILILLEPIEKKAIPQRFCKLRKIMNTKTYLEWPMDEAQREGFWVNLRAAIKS

[3] = biological target: Toll-like receptor 3 (Homo sapiens) (UniProt O15455); test: Agonist activity at human TLR3 expressed in HEK293 cells assessed as induction of NF-kappaB activity by secreted alkaline phosphatase reporter gene assay; summary of the method: as §1
Chain of Toll-like receptor 3 (Homo sapiens) (O15455 whole entry): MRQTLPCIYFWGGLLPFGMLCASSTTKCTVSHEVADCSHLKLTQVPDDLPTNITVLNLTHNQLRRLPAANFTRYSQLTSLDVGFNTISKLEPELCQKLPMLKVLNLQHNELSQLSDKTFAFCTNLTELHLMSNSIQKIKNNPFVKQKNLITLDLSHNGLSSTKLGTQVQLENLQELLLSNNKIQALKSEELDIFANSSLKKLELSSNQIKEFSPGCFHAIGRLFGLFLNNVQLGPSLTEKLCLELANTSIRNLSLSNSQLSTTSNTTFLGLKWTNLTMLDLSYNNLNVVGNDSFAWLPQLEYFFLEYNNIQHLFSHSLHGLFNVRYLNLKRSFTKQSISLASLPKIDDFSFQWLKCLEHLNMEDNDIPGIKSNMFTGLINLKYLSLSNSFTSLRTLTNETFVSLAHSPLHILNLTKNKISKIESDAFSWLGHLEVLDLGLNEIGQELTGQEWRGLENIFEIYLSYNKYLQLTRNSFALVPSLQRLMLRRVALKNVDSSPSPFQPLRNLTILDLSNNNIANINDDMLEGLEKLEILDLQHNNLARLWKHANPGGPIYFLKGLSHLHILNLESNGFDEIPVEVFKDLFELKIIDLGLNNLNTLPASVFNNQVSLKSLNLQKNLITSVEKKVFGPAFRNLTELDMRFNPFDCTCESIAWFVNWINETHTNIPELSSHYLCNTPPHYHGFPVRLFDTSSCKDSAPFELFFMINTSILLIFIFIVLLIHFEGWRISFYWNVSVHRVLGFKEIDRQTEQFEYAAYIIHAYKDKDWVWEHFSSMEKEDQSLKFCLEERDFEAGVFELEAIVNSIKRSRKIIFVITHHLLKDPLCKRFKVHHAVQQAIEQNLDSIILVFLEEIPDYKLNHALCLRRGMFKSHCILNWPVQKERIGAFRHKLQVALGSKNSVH

[4] = biological target: Toll-like receptor 4 (Homo sapiens) (UniProt O00206); test: Agonist activity at human TLR4 expressed in HEK293 cells assessed as induction of NF-kappaB activity by secreted alkaline phosphatase reporter gene assay; summary of the method: as §1
Chain of Toll-like receptor 4 (Homo sapiens) (O00206 whole entry): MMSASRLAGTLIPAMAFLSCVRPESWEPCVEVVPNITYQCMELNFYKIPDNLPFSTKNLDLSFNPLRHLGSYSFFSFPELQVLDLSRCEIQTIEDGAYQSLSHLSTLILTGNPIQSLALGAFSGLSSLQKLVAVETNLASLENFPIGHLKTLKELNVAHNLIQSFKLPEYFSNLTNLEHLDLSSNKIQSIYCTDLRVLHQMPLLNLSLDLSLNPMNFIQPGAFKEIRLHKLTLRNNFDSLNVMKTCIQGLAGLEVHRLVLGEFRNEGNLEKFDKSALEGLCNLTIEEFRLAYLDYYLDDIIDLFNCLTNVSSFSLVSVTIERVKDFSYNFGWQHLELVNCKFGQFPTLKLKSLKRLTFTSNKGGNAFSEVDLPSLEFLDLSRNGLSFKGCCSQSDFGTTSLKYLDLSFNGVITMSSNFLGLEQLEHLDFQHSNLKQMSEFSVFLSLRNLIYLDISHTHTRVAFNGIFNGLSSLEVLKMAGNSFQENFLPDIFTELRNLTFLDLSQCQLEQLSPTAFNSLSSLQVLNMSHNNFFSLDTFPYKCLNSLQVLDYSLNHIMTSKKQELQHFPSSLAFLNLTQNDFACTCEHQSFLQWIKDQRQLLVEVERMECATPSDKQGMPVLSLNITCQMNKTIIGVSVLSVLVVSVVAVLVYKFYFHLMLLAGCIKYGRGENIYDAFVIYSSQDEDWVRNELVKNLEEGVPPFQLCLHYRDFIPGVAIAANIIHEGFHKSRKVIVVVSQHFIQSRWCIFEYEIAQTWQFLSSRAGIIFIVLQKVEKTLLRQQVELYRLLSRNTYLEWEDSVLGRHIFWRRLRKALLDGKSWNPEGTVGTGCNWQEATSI

[5] = biological target: Toll-like receptor 5 (Homo sapiens) (UniProt O60602); test: Agonist activity at human TLR5 expressed in HEK293 cells assessed as induction of NF-kappaB activity by secreted alkaline phosphatase reporter gene assay; summary of the method: as §1
Chain of Toll-like receptor 5 (Homo sapiens) (O60602 whole entry): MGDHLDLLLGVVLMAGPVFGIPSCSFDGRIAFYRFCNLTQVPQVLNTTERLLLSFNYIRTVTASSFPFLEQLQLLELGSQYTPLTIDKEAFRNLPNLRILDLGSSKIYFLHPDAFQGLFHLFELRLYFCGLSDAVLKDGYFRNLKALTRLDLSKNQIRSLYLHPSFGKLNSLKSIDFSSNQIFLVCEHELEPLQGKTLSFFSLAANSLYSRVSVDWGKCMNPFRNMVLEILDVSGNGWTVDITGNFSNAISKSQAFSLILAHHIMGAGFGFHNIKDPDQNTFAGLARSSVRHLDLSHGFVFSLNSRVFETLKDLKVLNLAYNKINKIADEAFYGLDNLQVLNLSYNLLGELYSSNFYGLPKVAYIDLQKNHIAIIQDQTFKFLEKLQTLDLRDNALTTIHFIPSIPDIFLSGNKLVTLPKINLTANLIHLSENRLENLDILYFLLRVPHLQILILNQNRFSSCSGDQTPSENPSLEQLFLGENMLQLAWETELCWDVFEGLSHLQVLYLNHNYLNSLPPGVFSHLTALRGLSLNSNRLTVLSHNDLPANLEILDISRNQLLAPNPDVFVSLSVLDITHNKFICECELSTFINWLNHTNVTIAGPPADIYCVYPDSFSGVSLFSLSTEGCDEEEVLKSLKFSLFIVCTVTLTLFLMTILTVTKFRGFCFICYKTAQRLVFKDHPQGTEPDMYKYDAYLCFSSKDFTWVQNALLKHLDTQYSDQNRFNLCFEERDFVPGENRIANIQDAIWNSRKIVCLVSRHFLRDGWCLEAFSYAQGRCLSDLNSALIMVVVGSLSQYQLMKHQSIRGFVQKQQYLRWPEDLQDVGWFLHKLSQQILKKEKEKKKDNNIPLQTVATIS

[6] = biological target: T3, Toll-like receptor 7 (Homo sapiens) (UniProt Q9NYK1); test: Agonist activity at human TLR7 expressed in HEK293 cells assessed as induction of NF-kappaB activity by secreted alkaline phosphatase reporter gene assay; summary of the method: as §1
T3 sequence (whole entry): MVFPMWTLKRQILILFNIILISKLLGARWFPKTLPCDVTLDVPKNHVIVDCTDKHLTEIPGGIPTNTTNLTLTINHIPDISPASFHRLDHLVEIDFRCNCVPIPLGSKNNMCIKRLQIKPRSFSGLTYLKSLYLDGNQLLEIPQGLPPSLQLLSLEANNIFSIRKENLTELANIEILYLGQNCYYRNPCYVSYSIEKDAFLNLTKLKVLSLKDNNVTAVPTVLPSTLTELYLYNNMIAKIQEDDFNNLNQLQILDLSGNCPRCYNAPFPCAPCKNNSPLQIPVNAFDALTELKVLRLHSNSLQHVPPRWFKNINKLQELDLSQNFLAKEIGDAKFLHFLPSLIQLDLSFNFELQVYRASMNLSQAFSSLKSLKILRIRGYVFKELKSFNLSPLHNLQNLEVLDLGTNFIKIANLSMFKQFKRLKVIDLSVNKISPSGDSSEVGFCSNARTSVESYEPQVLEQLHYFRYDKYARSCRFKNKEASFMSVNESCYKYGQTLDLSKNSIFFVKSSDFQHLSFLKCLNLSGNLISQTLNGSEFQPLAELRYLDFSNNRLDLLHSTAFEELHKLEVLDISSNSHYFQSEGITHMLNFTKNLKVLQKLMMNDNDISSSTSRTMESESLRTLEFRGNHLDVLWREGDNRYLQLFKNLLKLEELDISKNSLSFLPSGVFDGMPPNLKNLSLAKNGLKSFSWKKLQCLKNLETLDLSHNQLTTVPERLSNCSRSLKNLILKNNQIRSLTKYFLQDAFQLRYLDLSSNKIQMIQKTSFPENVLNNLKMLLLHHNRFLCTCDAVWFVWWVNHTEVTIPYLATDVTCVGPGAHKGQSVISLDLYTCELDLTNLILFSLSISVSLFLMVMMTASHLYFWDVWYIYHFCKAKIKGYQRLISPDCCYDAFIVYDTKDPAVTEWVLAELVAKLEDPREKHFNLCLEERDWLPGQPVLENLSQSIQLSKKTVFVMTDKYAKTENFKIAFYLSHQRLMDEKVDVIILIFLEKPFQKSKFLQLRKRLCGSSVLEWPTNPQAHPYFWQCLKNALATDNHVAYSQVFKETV

[7] = biological target: T4, Toll-like receptor 9 (Homo sapiens) (UniProt Q9NR96); test: Agonist activity at human TLR9 expressed in HEK293 cells assessed as induction of NF-kappaB activity by secreted alkaline phosphatase reporter gene assay; summary of the method: as §1
T4 sequence (whole entry): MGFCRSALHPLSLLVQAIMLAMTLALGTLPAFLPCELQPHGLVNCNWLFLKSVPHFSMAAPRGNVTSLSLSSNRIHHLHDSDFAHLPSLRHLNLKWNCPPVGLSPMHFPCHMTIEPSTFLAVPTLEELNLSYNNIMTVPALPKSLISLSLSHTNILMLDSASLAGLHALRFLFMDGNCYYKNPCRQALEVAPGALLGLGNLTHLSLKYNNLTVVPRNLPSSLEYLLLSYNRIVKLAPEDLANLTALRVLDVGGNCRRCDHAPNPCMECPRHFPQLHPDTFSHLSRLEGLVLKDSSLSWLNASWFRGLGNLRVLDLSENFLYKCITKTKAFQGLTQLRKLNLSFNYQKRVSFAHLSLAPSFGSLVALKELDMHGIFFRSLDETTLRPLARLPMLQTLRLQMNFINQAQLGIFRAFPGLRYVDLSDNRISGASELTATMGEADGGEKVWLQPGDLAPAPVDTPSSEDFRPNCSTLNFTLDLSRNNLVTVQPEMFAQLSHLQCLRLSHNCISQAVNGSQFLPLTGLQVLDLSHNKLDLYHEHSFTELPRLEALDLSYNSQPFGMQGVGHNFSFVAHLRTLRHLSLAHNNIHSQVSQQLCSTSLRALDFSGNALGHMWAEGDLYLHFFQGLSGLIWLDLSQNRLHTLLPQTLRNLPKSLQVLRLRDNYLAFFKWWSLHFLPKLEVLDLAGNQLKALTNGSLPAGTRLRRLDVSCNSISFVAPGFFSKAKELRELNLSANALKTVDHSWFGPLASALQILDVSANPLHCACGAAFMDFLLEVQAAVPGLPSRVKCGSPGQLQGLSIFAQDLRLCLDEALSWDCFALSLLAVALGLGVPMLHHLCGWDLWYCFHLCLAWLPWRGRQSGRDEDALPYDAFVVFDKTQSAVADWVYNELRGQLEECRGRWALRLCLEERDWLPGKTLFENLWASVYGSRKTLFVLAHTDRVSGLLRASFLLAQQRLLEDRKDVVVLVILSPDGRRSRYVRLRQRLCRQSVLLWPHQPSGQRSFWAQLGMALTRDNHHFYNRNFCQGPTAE

Row | SMILES | Activity [1] | other results
1 | CCCCNc1nc(N)nc(C)c1Cc1ccccc1 |  | EC50 (Toll-like receptor 8): 1.2 µM
2 | CCCCNc1nc(N)nc(C)c1Br |  | EC50 (Toll-like receptor 8): 8.5 µM
3 | CCCCNc1nc(N)nc(C)c1F |  | EC50 (Toll-like receptor 8): 34 µM
4 | CCCC#Cc1cc(C)nc(N)n1 | inactive | 
5 | CCCCNc1nc(N)nc(N)c1I | inactive | 
6 | CCCCCNc1nc(N)nc(C)c1I |  | EC50 (Toll-like receptor 8): 3.7 µM
7 | CCCCSc1nc(N)nc(C)c1I | inactive | 
8 | CCCCNc1cc(C)nc(N)n1 |  | Activity [2]: inactive; Activity [3]: inactive; Activity [4]: inactive; Activity [5]: inactive; Activity [6]: inactive; Activity [7]: inactive
9 | CCCCOc1nc(N)nc(C)c1I | inactive | 
10 | CCCCNc1nc(N)nc(C)c1CCCN |  | Activity [2]: inactive; Activity [3]: inactive; Activity [4]: inactive; Activity [5]: inactive; Activity [6]: inactive; Activity [7]: inactive
11 | CCCCNc1cc(N)nc(N)n1 | inactive | 
12 | CCCCNc1nc(N)ncc1I | inactive | 
13 | CCCCNc1nc(N)nc(-c2ccccc2)c1CCCN | inactive | 
14 | CCCCNc1nc(N)nc(Cl)c1I | inactive | 
15 | CCCCNc1nc(N)nc(C)c1Cl |  | EC50 (Toll-like receptor 8): 20 µM
16 | CCCCNc1cc(OC)nc(N)n1 | inactive | 
17 | CCCCNc1nc(N)nc(C)c1CCCCCN |  | EC50 (Toll-like receptor 8): 0.3 µM
18 | CCCCCc1nc(N)nc(C)c1I | inactive | 
19 | CCCCCc1cc(C)nc(N)n1 | inactive | 
20 | CCCCNc1cc(Cl)nc(N)n1 | inactive | 
21 | CCCCCCNc1nc(N)nc(C)c1I | inactive | 
22 | CCCCNc1nc(N)nc(OC)c1I | inactive | 
23 | CCCNc1nc(N)nc(C)c1I | inactive | 
24 | CCCCNc1nc(N)nc(-c2ccccc2)c1I | inactive | 
25 | CCCCN(Cc1ccccc1)c1nc(N)nc(C)c1I | inactive | 
26 | CCCCN(C)c1nc(N)nc(C)c1I | inactive | 
